In the EternaBench riboswitch data:

System: MS2 coat protein
Test: apparent Kd, MS2 coat protein; higher = weaker binding; RNA-MaP array; FMN 200 µM where present
In short: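 In 100 mM Tris-HCl pH 7.5, 80 mM KCl, 4 mM MgCl2, BSA, DTT, yeast tRNA and Tween-20, SNAP-549-labelled MS2 coat protein was titrated from 0.7 or 1.5 nM, doubling to 3 µM, over designs transcribed by stalled E. coli RNA polymerase on Illumina sequencing-chip clusters. This was done first without ligand, then with ligand held constant. After green signal was normalised to red-channel RNA signal and control-cluster median Fmax, the apparent Kd was taken as the median of filtered per-cluster binding-curve fits.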

[1] = designed as: OFF switch for flavin mononucleotide, no ligand
[2] = ligand present: flavin mononucleotide, designed as: OFF switch for flavin mononucleotide
[3] = designed as: ON switch for flavin mononucleotide, no ligand
[4] = ligand present: flavin mononucleotide, designed as: ON switch for flavin mononucleotide

| Sequence | apparent Kd [1] [nM] | apparent Kd [2] [nM] | apparent Kd [3] [nM] | apparent Kd [4] [nM] |
| --- | --- | --- | --- | --- |
| UGAGCCUCGUGAGGAUAUACAUGAGGAUCACCCAUGUAGUAAAGUGAACGGAGGAAACUCCGAAUGUAGAAGGCACGAGGCUCA | 13.2 | 85.8 |  |  |
| UUAUGCUUUGAGAAGGUUCAAACUACAUAUUGCGCACAUGAGGAUCACCCAUGUUGGUGAAUAAGAAAGGAUAUUAGACUGUGC | 267 | 165 |  |  |
| AGAGAAUAGUCAGGAUAUGAGAAUAGAUAGAGCUCAGAAGGGACACAUGAGGAUCACCCAUGUGAAGUCUUGAGGCUGCGUGGA | 14.8 | 14.2 |  |  |
| GUUUAGUGAGGAUAUGUGGCUUCGAUCGUGCGCGGUCUGCUACAGAAGGCACAUGAGGAUCACCCAUGUUUCUC | 173 | 527 |  |  |
| ACAUGAGGAUCACCCAUGUGUGCAUAGGAUAUUGAGGAUUAGGGAUAUUAUUAUGGAUUUGCCCACAAGAAGGAUGAAAGUGUU |  |  | 17.8 | 15.7 |
| GCUCGAUGCGCUGAGCACAUGAGGAUCACCCAUGUAAAAUAUCAGGAUAUUUACGUGCUUUAUGUAGAGAAGGGAUUAUCGAGC |  |  | 101 | 41.4 |
| AACCUAUUACAGAAGGCCAGCUACAUGAGGAUCACCCAUGUCGAGUCAUGGAGGAUAUGUAGUAAUUUGCCCGCGGGCGAGUAC |  |  | 31.3 | 5.78 |
| UGGUACUACGGAGGAUAUCAUGUAUAUACAUGAGGAUCACCCAUGUCGUACGAGAGUACGGAGAUUGAGAAGGCCGUAGUACCU |  |  | 38.7 | 16.2 |
| AAAAAGGCAGGAUAUACAUGAGGAUCACCCAUGUAAAGAAAGAAAGAGGUGAAAGAAAGUAGAAGGGCCAAAAA | 160 | 179 |  |  |
| CGUACUGAAGUAAGGAUAUUGUCUCGGAUACGAAACAAGAAGGUACAUGAGGAUCACCCAUGUUGACAGUACGA | 16.6 | 16.7 |  |  |
| GCGAAUAUGGGUUAGGAUAUGCGCGCAUGUACAUGAGGAUCACCCAUGUUUACGGGCGCCUUUGAGCAGAAGGAGCUAAUCAACGC |  |  | 36.5 | 27.6 |
| AACAGUAGAGGAUAUACAUGAGGAUCACCCAUGUGAGAUUUAAGUGGCGUACCACAAAGUAGAAGGCUACUGGA | 36.2 | 161 |  |  |
| UUUGGGUGGCUGGAGGAUAUUCUAGUGGUUACAUGAGGAUCACCCAUGUGUCGCGCGGUACGCGAGGAGAAGGCUGGCGGCCGUU |  |  | 135 | 35.1 |
| AGCUAUUACGAAGGAUAUUCUGACAUGAGGAUCACCCAUGUCUUCAUGAUUUAUUGUGAUCACAUGAAGAAGGUCGUACUAACA |  |  | 198 | 48.3 |
| AACAAACAUGAGGAUCACCCAUGUGAGGAUAUCGGAUGUACAGCGCAAUUAGAAUUAACGAGAAGGCACACUUA | 30.6 | 29.1 |  |  |
| AGUGCUAUGUAGAAGGCAGAUCUGAUUCAGAUCUGAGGAUAUACAUGAGGAUCACCCAUGUUAUGCACCAGCACGAGAGUGCAG | 9.24 | 22.6 |  |  |
| GAAUGCAGAGGAUAUACGGGACAGCAUCGAAAGAUGCUGAAACAUGAGGAUCACCCAUGUAGAAGGCUGCAGAA | 73.2 | 154 |  |  |
| AGGGAGGAAGCUGAGGAUAUCGUAAGGAGGACAUGAGGAUCACCCAUGUGUGUGGAAUUGGAGGACGAGAAGGCAGAGGAGUGGG |  |  | 31.5 | 36 |
| AAAGAAAACAUAGGAUAUGUAACAUGAGGAUCACCCAUGUAUACCUCGUAAGAGAUGAUGGAUGGACAGAAGGAUGAUCUCAGG |  |  | 140 | 214 |
| GCCAUCUCAUGAGGAUAUGCUCCCGUGUCGGGAGCAGAAGGCAUGUCAUAAGACAUGAGGAUCACCCAUGUAGUUAAGAUGGCA |  |  | 263 | 11.1 |
| CAGCGAUAGCUGAAUGGUACAUGGGAGGAUAUGGGUUGAACAUGAGGAUCACCCAUGUUAUAAUACUAGAAGGCCCAUGUACCU |  |  | 16.6 | 5.45 |
| CAACUCGGAGGAUAUAGCUGUUCUAACAUGAGGAUCACCCAUGUGCAGUUCCUUGUUAGGCUAGAAGGCCGGUAUA | 40.6 | 99.1 |  |  |
| UUAGAAUUGUUAGGAUAUUAAUUAUUUUUUAGUAUGAUCUACAUGAGGAUCACCCAUGUUAAAUAUAAGAAGGAACGUUAUAUU | 63.6 | 63.6 |  |  |
| ACAUUAAGUGCAGGAUAUGCCAACCUGGGUUCGGUAGAAGGGCACAUGAGGAUCACCCAUGUAGCGGUGGGUUGGGCCAAGGUU | 13.3 | 35.6 |  |  |
| UGGUACUAGGGAGGAUAUGGGAAAAUACAUGAGGAUCACCCAUGUUUAAGAAUGCCGAGAGGCAACUAGAAGGCCCUAGUACCU |  |  | 16.2 | 5.26 |
| GCCUUAUCUGUCAGGAUAUACAAUAAAAUAUUUUUGUAGAAGGGACAUGAGGAUCACCCAUGUACAUUACAUUG | 42 | 262 |  |  |
| UAUCGUGUUCGAGGAUAUGAAACUAGGCCGGGCACUGUAUACCCGCCUGUCUCAGAAGGCGGACAUGAGGAUCACCCAUGUAAA | 202 | 17.4 |  |  |
| GCAAGAAUAGGAUAUACACCAUGUCAGCUUCUAUACAACGCACAUGAGGAUCACCCAUGUAGAAGGGUUCUCUC | 553 | 504 |  |  |

| Sequence | apparent Kd [1] [nM] | apparent Kd [2] [nM] | apparent Kd [3] [nM] | apparent Kd [4] [nM] |
| --- | --- | --- | --- | --- |
| GUAUUUAGAUAAGGAUAUAAGUCUAUGACAUGAGGAUCACCCAUGUGUGUUUUAGAAGGUAUUUGGGUAAUAUUGUUACAGUAA |  |  | 29.6 | 21.3 |
| UCUUUGCUAUAUACAUGAGGAUCACCCAUGUCCACUGACAGACAGGAUAUCCUUAGAAACUAGCAGGAGAAGGGUCAGUCAUAC |  |  | 140 | 74.8 |
| CCUCGUCACAUUAACAUGAGGAUCACCCAUGUCAAAAGACAUGAGGAUAUGCAUCCUAAUUGGAUGCAGAAGGCAUGGACGAGG |  |  | 474 | 36.5 |
| UGGUACUAGGGAGGAUAUGGGAAGCUACAUGAGGAUCACCCAUGUUUAAGAAUGCCGAGAGGCAACUAGAAGGCCCUAGUACCU |  |  | 30.2 | 5.56 |
| CCAGCAACAUGAGGAUCACCCAUGUAGGAUAUCGCUAUUGUAAUCAUGAAACAUGAUUACAAUAGCGAGAAGGACAUAUGCUGG | 6.31 | 10.1 |  |  |
| UCGCUGCGAGGAUAUACGUUUGCGCGCUUUCGUUUGCGCGUACAUGAGGAUCACCCAUGUAGAAGGCGCGCCGC | 15.9 | 15.9 |  |  |
| UCCUCUUUGAAGAAGGCGUGGCCAUGCAAGCCGCGAGGAUAUUCACAUGAGGAUCACCCAUGUGGAUUUCAGUCCGCUCAAAAC | 13.4 | 68 |  |  |
| GGAGCCGGCACCGAGGAUAUUCAUAUUAAAACAUGAGGAUCACCCAUGUAGGCCAGAAGGCCUUGGGAGAAGGCGGACCGGCUCG |  |  | 654 | 31.1 |
| UACGGACAUGAGGAUCACCCAUGUGAGGAUAUCGAUAACGAUAGCAUAAUAUAAACGGCGAGAAGGCACAGCGU | 32.6 | 45.8 |  |  |
| AACAGUACAGGAUAUACAUGAGGAUCACCCAUGUGACAAUUAAGUGGCGUACCACAGAGUAGAAGGGUACUGGA | 35 | 151 |  |  |
| AUUUAUGUCAUAGGAUAUAUAAAUAAAUUUAUAACAUGAGGAUCACCCAUGUACUUGGGUAUUAGGUAGAAGGAUGAUAAGAAU |  |  | 572 | 254 |
| UGGCUACAUGAGGAUCACCCAUGUCAGGAUAUGCCGUCGGCUUGCGUUCGUCGUUCGGGUAGAAGGGACUGCGG | 85.3 | 106 |  |  |
| GGGCAAAAGUAGAAGGGAUAUACGAAAAGUAUAUCAGGAUAUACAUGAGGAUCACCCAUGUUCUAAAAGUGAUAGUCCUCCCUA | 33.3 | 262 |  |  |
| UUGCCACAUGAGGAUCACCCAUGUGAGGAUAUGGCCUGUUUGGCGUGUGCUGGCUCUGUCAGAAGGCGCGUGGG | 31.8 | 37.5 |  |  |
| GUGGUACAUGAGGAUCACCCAUGUUAGGAUAUCGCGUGGUUUUUUGCGGCCGCGCGCGCGAGAAGGGACGUCUU | 41.4 | 31.7 |  |  |
| GCUGGUCAAGGAUAUAUAUGACGUGCUUCGGCACGAAGAUCACAUGAGGAUCACCCAUGUAGAAGGUGACCAGC | 96.9 | 793 |  |  |
| GUAGCAUUCCGAGGAUAUUCAGGGCGUGGAUAUACAUGAGGAUCACCCAUGUGGCGGAAGCCUAGGGAGAAGGCGGGCUGCUUC |  |  | 27.8 | 18.6 |
| AUAUCGUCAGGAUAUGCUAGUAAAUGUUUCAUUUCUUCAUAGCAGAAGGGACAUGAGGAUCACCCAUGUAAGUC | 37.6 | 39.6 |  |  |
| AUCUUUAACAUAGGAUAUAGUAUGAUGGUUUAAUUAGAAGGAUGUCACAUGAGGAUCACCCAUGUAAUAGGAUUACCCAUGUAU | 20.2 | 15.7 |  |  |
| UGCAGCGUGCACAUGAGGAUCACCCAUGUGCCAGCGGACGCACAGGAUAUGCAAUCGUACGGCUAGCAGAAGGGUGGGUCUCAC |  |  | 13.5 | 7.13 |
| CAGGUGUUAGGAUAUCGGAGGUUGAGGCAGACGGGAAUAUUCGAGAAGGAACAUGAGGAUCACCCAUGUAGUAG | 22.8 | 24.8 |  |  |
| UGUGUGAGACAGGAUAUGCCGGUUGUGUUACUGGUAGAAGGGUCUACAUGAGGAUCACCCAUGUGGCCGGCCGG | 152 | 154 |  |  |
| UAUAAACAUGAGGAUCACCCAUGUAAUAAUAUGGGAGGAUAUCAGAUUUAAUUUAAUUUAUGAGAAGGCCUAAUAU |  |  | 627 | 43.1 |
| UCAUUUCAGUAAGGAUAUUAAUUCAUGACGAUACAUGAGGAUCACCCAUGUUAAGAAGGUACUAAUACAAAUAAUGCAUUGUUC | 12.4 | 11.2 |  |  |
| UUUCGGAGCAGAGGAUAUUACAUGAGGAUCACCCAUGUAUGAACCAAUAGCUGGAAACAGCAAUGUAAGAAGGCUGCUCCGACA | 11.2 | 182 |  |  |
| UAUAUAUAGUAAGGAUAUGUAAUUCUUUUAUAAACAGAAGGUACUGACAUGAGGAUCACCCAUGUUUUAGUGUGGGCAUGUAGA | 66.3 | 81.9 |  |  |
| AGGUAAACCACAGGAUAUGGCUAGCAUAGCUAGCCAGAAGGGUGGUCGAAACCAUGUAAAUACAUGAGGAUCACCCAUGUAUCC |  |  | 566 | 75.3 |
